# Screens (PubChem BioAssay)
# The list is not random: actives were taken first. Their share in the collection is about 2.3%.
# HIV Env fusion: inhibitors of HIV-1 Env-driven cell-cell fusion, primary screen, HeLa-JRFL effector, CEM21 target cells, luciferase; AID 651610, 2012; inhibition, % at 12.3 µM; hit rate 1.1% among 360,000;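 active = mean replicate inhibition score of at least 50 and every replicate individually at or above 50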;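 also: 0% = plate neutral controls and 100% = maraviroc near 300 nM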
# PAX8 inh HTS: inhibitors of PAX8-driven TPO luciferase reporter, primary screen, RMG-I cells, single concentration. inhibition, % at 12.6 µM. hit rate 1.2% among 360,000. SteadyGlo, 24 h;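 active = mean replicate inhibition at least 60% with every replicate also reaching 60%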;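 also: luciferase light reporting Pax8 driven TPO promoter activity; plate controls were median of neutral control wells for no effect and mitoxantrone controls for full effect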
# PfHsp90 set2: growth inhibition of PfHsp90-expressing yeast, primary screen, antimalarial PfHsp90 inhibitor project, S. cerevisiae, BacTiter-Glo luminescence, single point, set 2. hit rate 0.32% among 310,000. BacTiter-Glo ATP, 48 h; yeast lacking PDR1 and PDR3 efflux regulators. inhibition, % at 9.4 µM;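 active = every replicate shows inhibition above about 80%, whatever the replicate mean, limit read from the data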;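 also: 0% = DMSO neutral controls and 100% = 20 µM radicicol positive controls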
# Rtt109 HAT inh: inhibitors of C. albicans Rtt109/Vps75 HAT, primary screen, biochemical, ThioGlo CoA-SH fluorescence, plate reader; Histone acetyltransferase RTT109 (Candida albicans (strain SC5314 / ATCC MYA-2876)), …; purified Rtt109/Vps75, 4 h; inhibition, % at 34.9 µM; hit rate 0.16% among 330,000; AID 540336, 2011;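 active = inhibition of at least 50% in every replicate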
# Target sequence (Q5AAJ8 whole entry, looked up): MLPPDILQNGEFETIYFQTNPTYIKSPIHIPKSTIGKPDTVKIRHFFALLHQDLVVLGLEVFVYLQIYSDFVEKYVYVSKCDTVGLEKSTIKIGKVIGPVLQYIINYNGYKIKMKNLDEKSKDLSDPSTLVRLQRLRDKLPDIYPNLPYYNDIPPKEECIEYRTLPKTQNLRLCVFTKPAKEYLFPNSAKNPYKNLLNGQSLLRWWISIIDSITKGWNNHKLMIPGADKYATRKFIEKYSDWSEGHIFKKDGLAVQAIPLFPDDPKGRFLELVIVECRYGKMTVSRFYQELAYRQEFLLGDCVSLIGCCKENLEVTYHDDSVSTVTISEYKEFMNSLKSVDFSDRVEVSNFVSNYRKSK
# Arr AP2 block: inhibitors of beta-arrestin/AP2 binding, primary screen, biochemical, GPCR trafficking, flow cytometry | AID 504490, 2011 | hit rate 0.31% among 340,000 | FITC-arrestin peptide / GST-AP2 beads; AP2 beta2 appendage carries R879A mutation | inhibition, % at 10 µM;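 active = inhibition above a set limit, near 3 SD of compounds lacking own fluorescence, cut at about 54% in these data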;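 also: plate controls were DMSO wells for no effect and 5 µM unlabelled arrestin peptide for full effect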
#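 Test system: GST-tagged AP2 beta2-adaptin appendage (R879A) on 4 µm glutathione beads; also added: fluorescein-tagged arrestin peptide at 50 nM final; timing: 12 min plus 1 h, RT; signal: flow cytometry, FL1 (488/535 nm); read-out: percent drop in bead-associated FITC signal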
# Glyco luc inh: increase of ERlucT glycosylation luciferase signal, primary screen, N-linked glycosylation inhibitor project, D54 ERlucT cells, luminescence, set 2. hit rate 0.23% among 360,000. reporter increase, % at 12.5 µM. D54 ERlucT glycosylation luciferase reporter, 24 h; percent of 100 nM tunicamycin response. AID 588692, 2011;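 active = mean luciferase reporter signal, scaled so untreated is 0 and the glycosylation-blocking control 100, at or above a set limit in every replicate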;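 also: luciferase carries N-glycosylation sites so blocking glycosylation raises the light; 0% = median of neutral control wells and 100% = median of 100 nM tunicamycin wells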
# * hit, by the source's call; i = inactive; ? = inconclusive; / = not tested or not shown; [ ] = remark or other dose.
SMILES,HIV Env fusion,PAX8 inh HTS,PfHsp90 set2,Rtt109 HAT inh,Arr AP2 block,Glyco luc inh
COc1ccc(NC(=O)Nc2ccc3c(c2)[C@H]2C[C@@H](CC(=O)NCc4ccc5c(c4)OCO5)O[C@@H](CO)[C@H]2O3)cc1,/,-25,/,/,/,/
CCN1CCN(c2ccc(S(=O)(=O)N3CCCCC3)cc2NC(=O)/C=C/c2ccc([N+](=O)[O-])cc2)CC1,/,41,/,4,19,-11
Cc1cc(C)c(C)c(S(=O)(=O)N2CCC(C(=O)Nc3ccc(S(=O)(=O)N4CCOCC4)cc3)CC2)c1C,57*,29,-12,1,10,-4
C[C@H]1CN([C@@H](C)CO)C(=O)c2c(c3ccccc3n2C)-c2ccccc2CO[C@H]1CN(C)C(=O)CCC(F)(F)F,63*[16.7 µM],-23,/,/,/,/
Cc1cc[n+](C(C)C(=O)c2ccc(-c3ccccc3)cc2)cc1 (stereo not drawn),10,69*,2,-5,7,-2
O=C(CCN1CCCCC1)N[C@H]1CC[C@H](CCn2cc(-c3ccccc3)nn2)O[C@@H]1CO,77*[16.7 µM],-14,/,/,/,/
FC(F)(F)c1nnc2c(Sc3ccccn3)nc3ccccc3n12,-16,114*,/,4,13,5
CC(=O)NC(c1ccc(Cl)cc1Cl)c1ccc2cccnc2c1O (stereo not drawn),-18,83*,106*,-5,-21,-11
C[C@H](CO)N1C[C@H](C)[C@@H](CN(C)S(=O)(=O)c2ccccc2)Oc2cc(Br)ccc2S1(=O)=O,28[16.7 µM],/,/,/,/,/
Cc1cc(C)c(S(=O)(=O)/N=C2/C=C(Sc3ncn[nH]3)C(=O)c3ccccc32)cc1C,18,102*,16,1,24,-8
CN(C)CCOc1ccc(-c2c(-c3ccsc3)sc3ccccc23)cc1,34,-10,24,12,26,-7
CC(=O)c1cccc(N(C(=O)c2ccco2)C(C(=O)NC2CCCC2)c2cccs2)c1 (stereo not drawn),14,15,-33,-8,6,-2
COc1ccccc1S(=O)(=O)N(C)C[C@H]1Oc2cc(C#CCC3CCCC3)ccc2S(=O)(=O)N([C@H](C)CO)C[C@@H]1C,28[16.7 µM],73*,/,/,/,/
O=C(Nc1ccc2c(c1)[C@@H]1C[C@@H](CC(=O)N3CCCCC3)O[C@H](CO)[C@@H]1O2)c1cccnc1,5[16.7 µM],-1,/,/,/,/
COCC(=O)N(C)C[C@@H]1Oc2cc(C#CCC(C)C)ccc2S(=O)(=O)N([C@@H](C)CO)C[C@H]1C,-4[16.7 µM],/,/,/,/,/
O=C(Nc1ccc(F)cc1)N1CC(=O)N2[C@@H](CO)[C@@H](c3ccc(-c4ccc(F)cc4)cc3)[C@@H]2C1,/,0,/,/,/,/
C[C@@H]1CN([C@H](C)CO)C(=O)c2cc(NC(=O)C3CCCCC3)ccc2O[C@H]1CN(C)C(=O)Nc1cccc2ccccc12,-6[16.7 µM],2,/,/,/,/
COC(=O)C1=C(C)N(Cc2ccc(C(F)(F)F)cc2)C(=NCc2ccccc2)NC1c1cccc(Cl)c1 (stereo not drawn),?,100*,/,/,/,/
CCS(=O)(=O)N1CCC(c2nc(-c3ccc(C)cc3)no2)CC1,-51,/,-10,3,-5,0
C[C@H](CO)N1C[C@H](C)[C@H](CN(C)CC2CC2)OCCCC[C@H](C)Oc2ccc(NC(=O)Nc3ccc(C(F)(F)F)cc3)cc2C1=O,/,73*,/,/,/,/
O=S(=O)(c1ccc2c(c1)C(=NO)c1cc(S(=O)(=O)N3CCCCC3)ccc1-2)N1CCCCC1,126*,109*,/,-4,-4,-14
O=C(NC1CCCC1)N1CCCCN2[C@@H](CO)[C@@H](c3ccc(/C=C/c4ccccc4)cc3)[C@@H]2C1,/,104*,/,/,/,/
O=S(=O)(c1ccc(Br)cc1Cl)N1CCN(CCO)CC1,-7,1,-28,6,5,0
COc1ccccc1NC(=O)N1CCCCN2[C@H](CO)[C@H](c3ccc(-c4cccc(C#N)c4)cc3)[C@H]2C1,/,55,/,/,/,/
CCNC(=O)C[C@H]1CC[C@@H]2[C@H](COc3ccc(NS(=O)(=O)c4ccccc4C)cc3C(=O)N2C)O1,7[16.7 µM],17,/,/,/,/
SMILES,HIV Env fusion,PAX8 inh HTS,PfHsp90 set2,Rtt109 HAT inh,Arr AP2 block,Glyco luc inh
COc1cccc(S(=O)(=O)N2CC[C@@H]3[C@H](CO)Nc4ccc(C5=CCCCC5)cc4[C@@H]32)c1,/,91*,/,/,/,/
C[C@H](CO)N1C[C@H](C)[C@@H](CN(C)Cc2ccc(Cl)c(Cl)c2)OCCCC[C@H](C)Oc2ccc(NC(=O)c3ccccc3)cc2C1=O,19[16.7 µM],28,/,/,/,/
CC(C)CC(=O)NC(c1cccs1)c1ccc2cccnc2c1O (stereo not drawn),/,/,104*,7,12,-10
CNC[C@@H]1Oc2cc(C#CCN(C)C)ccc2S(=O)(=O)N([C@@H](C)CO)C[C@@H]1C,14[16.7 µM],/,/,/,/,/
COCCNC(=O)C1=C(N)C(C(=O)Nc2ccc(C)c(S(=O)(=O)N3CCCCC3)c2)SC1=Nc1ccc(C)cc1C (stereo not drawn),/,/,14,58*,14,-4
COc1ccc(Cl)cc1C(=O)NNC(=S)NC(=O)c1cc(-c2ccccc2)nc2ccccc12,73*,/,-9,5,-4,3
COc1cc(N2C(=O)C=CC2=O)c(OC)cc1Cl,-2,110*,109*,-5,19,0
CN1C(=O)c2cc(NC(=O)c3cccc(Cl)c3)ccc2OC[C@H]2O[C@H](CC(=O)NC3CCCCC3)CC[C@H]21,26[16.7 µM],20,/,/,/,/
COc1cccc(-c2nn(C)c3sc(C(=O)N4CCN(c5ccccn5)CC4)cc23)c1,/,/,-106,51*,3,2
COCC(=O)N1C[C@@H]2[C@H](c3ccccc31)[C@H](CO)N2Cc1ccc(OC)cc1,/,8,/,/,/,/
C[C@@H]1CN([C@H](C)CO)C(=O)c2c(c3ccccc3n2C)-c2ccccc2CO[C@H]1CN(C)S(=O)(=O)c1cccc(F)c1,49[16.7 µM],93*,/,/,/,/
Cc1cc(S(=O)(=O)c2ccc(Cl)cc2)nc(S(=O)(=O)c2ccc(Cl)cc2)c1C#N,-154,83*,/,/,/,-7
C[C@@H]1CCCCO[C@H](CN(C)S(=O)(=O)c2ccccc2)[C@H](C)CN([C@H](C)CO)C(=O)c2cc(NS(C)(=O)=O)ccc2O1,5[16.7 µM],5,/,/,/,/
Cc1noc(C)c1NC(=O)Nc1ccc2c(c1)C(=O)N([C@H](C)CO)C[C@@H](C)[C@@H](CN(C)Cc1ccc(C(F)(F)F)cc1)OCCCC[C@@H](C)O2,41[16.7 µM],18,/,/,/,/
Cc1[nH]c2ccccc2c1C(=O)C(=O)N1CCCc2ccccc21,1,-6,-15,14,-8,0
COc1ccc(NC(=O)N(C)C[C@@H]2OCCCC[C@H](C)Oc3ccc(NC(=O)NC(C)C)cc3C(=O)N([C@H](C)CO)C[C@@H]2C)cc1,3[16.7 µM],7,/,/,/,/
CO/N=C/c1ccc(N2CCN(C(=O)c3cccc(C(F)(F)F)c3)CC2)c([N+](=O)[O-])c1,68*,/,-16,-2,4,-5
